According to ChEMBL document CHEMBL1154970, “Replacement of pyrazol-3-yl amine hinge binder with thiazol-2-yl amine: Discovery of potent and selective JAK2 inhibitors” (Bioorg Med Chem Lett, 2010):

Key:
[1] = Growth inhibition of mouse BA/F3 cells transfected with recombinant TEL-JAK2 kinase after 48 hrs by alamar blue assay; assay type: functional, cell-based; conditions: BaF3, 48 h
Procedure, shortened: (§1)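 Proliferation of Ba/F3 cells transfected with TEL-JAK2 or TEL-JAK3 fusions; GI50 determined.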

[2] = Intrinsic clearance in rat liver microsomes at 2 uM by LC-MS/MS; assay type: ADME, Microsome
Procedure, shortened: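 Rat liver microsomes incubated with compound at 2 μM initial concentration; time-dependent disappearance of parent measured by LC–MS/MS to give intrinsic clearance (μL/min/mg).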

[3] = target: T1, Tyrosine-protein kinase JAK2 (Homo sapiens, UniProt O60674); test: Inhibition of recombinant JAK2 kinase in presence of 5 mM ATP
T1 sequence (O60674 whole entry): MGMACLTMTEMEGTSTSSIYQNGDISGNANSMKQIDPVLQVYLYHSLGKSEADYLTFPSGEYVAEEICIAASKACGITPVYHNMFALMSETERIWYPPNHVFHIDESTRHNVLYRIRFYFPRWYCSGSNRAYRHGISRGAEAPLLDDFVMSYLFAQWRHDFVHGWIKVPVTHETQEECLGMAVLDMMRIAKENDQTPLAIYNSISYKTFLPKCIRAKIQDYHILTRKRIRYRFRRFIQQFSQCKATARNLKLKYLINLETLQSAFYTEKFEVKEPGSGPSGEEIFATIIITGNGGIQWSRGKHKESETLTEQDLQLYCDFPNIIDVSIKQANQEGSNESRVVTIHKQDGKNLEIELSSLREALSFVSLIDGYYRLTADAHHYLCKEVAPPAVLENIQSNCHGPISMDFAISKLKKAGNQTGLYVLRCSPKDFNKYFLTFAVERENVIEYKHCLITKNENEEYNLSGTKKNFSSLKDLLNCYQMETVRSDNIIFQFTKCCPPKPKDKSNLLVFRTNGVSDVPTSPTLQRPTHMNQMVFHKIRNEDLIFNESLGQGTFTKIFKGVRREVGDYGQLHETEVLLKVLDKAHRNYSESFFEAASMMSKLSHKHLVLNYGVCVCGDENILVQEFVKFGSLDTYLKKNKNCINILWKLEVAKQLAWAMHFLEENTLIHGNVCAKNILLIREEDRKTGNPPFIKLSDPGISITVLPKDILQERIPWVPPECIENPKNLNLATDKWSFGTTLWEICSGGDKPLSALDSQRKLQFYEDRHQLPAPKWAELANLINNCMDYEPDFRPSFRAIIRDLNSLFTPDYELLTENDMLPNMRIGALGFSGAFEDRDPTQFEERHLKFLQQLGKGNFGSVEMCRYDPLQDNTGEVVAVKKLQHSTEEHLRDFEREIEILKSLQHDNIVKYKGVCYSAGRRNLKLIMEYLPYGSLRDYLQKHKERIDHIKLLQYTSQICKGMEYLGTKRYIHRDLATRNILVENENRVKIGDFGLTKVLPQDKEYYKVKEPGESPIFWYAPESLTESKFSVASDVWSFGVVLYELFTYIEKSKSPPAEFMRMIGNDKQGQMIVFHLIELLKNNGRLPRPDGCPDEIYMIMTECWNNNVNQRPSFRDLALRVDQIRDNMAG

[4] = Growth inhibition of mouse BA/F3 cells transfected with recombinant TEL-JAK3 kinase after 48 hrs by alamar blue assay; assay type: functional, cell-based, BaF3; procedure, shortened: as §1
[5] = Half life in Han Wistar rat at 3 mg/kg, iv; assay type: ADME, organism-based; design: dose 3 mg/kg, route intravenous; conditions: in vivo
[6] = target: Voltage-gated inwardly rectifying potassium channel KCNH2 (Homo sapiens, UniProt Q12809)
Voltage-gated inwardly rectifying potassium channel KCNH2, sequence (Q12809 whole entry): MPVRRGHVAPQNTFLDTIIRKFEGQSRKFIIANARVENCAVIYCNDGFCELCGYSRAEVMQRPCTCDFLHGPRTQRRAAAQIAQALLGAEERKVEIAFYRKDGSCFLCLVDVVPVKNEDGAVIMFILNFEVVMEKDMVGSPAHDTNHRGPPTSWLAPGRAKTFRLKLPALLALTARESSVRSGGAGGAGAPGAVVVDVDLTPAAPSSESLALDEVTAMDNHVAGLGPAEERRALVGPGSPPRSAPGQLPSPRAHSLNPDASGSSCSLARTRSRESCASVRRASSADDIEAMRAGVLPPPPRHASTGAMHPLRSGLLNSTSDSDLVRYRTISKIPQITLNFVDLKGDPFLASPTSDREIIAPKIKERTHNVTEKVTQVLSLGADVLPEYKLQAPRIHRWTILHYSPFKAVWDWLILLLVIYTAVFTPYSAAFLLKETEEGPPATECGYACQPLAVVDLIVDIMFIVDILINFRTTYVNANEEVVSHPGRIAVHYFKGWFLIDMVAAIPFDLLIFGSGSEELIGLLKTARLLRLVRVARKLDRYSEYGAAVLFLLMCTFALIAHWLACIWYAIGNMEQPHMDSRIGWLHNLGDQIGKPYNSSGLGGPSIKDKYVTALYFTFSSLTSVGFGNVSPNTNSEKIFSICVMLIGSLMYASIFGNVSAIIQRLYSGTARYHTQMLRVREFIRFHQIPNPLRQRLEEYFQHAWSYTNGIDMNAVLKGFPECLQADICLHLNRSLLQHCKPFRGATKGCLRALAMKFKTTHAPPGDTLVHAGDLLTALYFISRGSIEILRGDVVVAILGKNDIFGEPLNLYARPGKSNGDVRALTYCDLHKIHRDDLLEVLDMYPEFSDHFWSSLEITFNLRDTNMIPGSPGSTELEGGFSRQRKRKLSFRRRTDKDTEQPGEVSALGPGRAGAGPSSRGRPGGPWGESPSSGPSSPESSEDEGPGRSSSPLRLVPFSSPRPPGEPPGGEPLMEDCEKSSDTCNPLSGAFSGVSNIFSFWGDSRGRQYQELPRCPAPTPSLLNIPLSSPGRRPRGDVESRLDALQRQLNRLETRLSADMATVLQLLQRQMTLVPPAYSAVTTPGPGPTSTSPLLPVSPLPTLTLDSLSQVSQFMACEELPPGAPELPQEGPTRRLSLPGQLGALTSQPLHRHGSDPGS

[7] = Plasma concentration in nude mouse transplanted with recombinant TEL-JAK2 expressing BA/F3 cells at 10 mg/kg, po dosed on day 10 of transplantation measured after 2 hrs; assay type: ADME, organism-based, BaF3; design: dose 10 mg/kg, route oral
Procedure, shortened: (§2)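 Female nude mice implanted intravenously with Ba/F3 TEL-JAK2 cells on day 0, then dosed orally once at 10 mg/kg on day 10. Total plasma drug concentration measured at 2 or 6 h post-dose by LC-MS on a C18 column, water/MeCN with 0.1% formic acid; n = 3 per time point.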

[8] = Plasma concentration in nude mouse transplanted with recombinant TEL-JAK2 expressing BA/F3 cells at 10 mg/kg, po dosed on day 10 of transplantation measured after 6 hrs; assay type: ADME, organism-based, BaF3; design: dose 10 mg/kg, route oral; procedure, shortened: as §2
[9] = Volume of distribution at steady state in Han Wistar rat at 3 mg/kg, iv; assay type: ADME, organism-based; design: dose 3 mg/kg, route intravenous; conditions: in vivo, read-out: Vdss
[10] = target: T1, Tyrosine-protein kinase JAK2; conditions: BaF3; 10 mg/kg
[11] = Clearance in Han Wistar rat at 3 mg/kg, iv; assay type: ADME, organism-based; design: dose 3 mg/kg, route intravenous; conditions: in vivo
BaF3 = test: Selectivity ratio of GI50 for mouse BA/F3 cells transfected with recombinant TEL-JAK3 kinase to GI50 for mouse BA/F3 cells transfected with recombinant TEL-JAK2 kinase; assay type: functional, cell-based
Procedure, shortened: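 Fold selectivity calculated as the TEL-JAK3 Ba/F3 GI50 divided by the TEL-JAK2 Ba/F3 GI50.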

[12] = Solubility of the compound; assay type: physicochemical
[13] = target: T1, Tyrosine-protein kinase JAK2; test: Inhibition of recombinant JAK2 kinase in presence of ATP
[14] = target: T1, Tyrosine-protein kinase JAK2; test: Inhibition of recombinant JAK2 kinase in presence of 5 mM ATP
[15] = Mus musculus, BaF3, 48 h, read-out: GI50

Compound | microsomal CLint at 2 µM [2] | IC50 [3] | half-life [5] | concentration at 2 h [7] | concentration at 6 h [8] | Vd [9] | clearance [11] | GI50 [1] | GI50 ([4]; Mus musculus, BaF3, 48 h) | IC50 [6] | RatioGI50 (BaF3) | also measured
COc1cc(Nc2ncc(C)s2)nc(N[C@@H](C)c2ncc(F)cn2)n1 | > 100 µL/min/mg | < 3 nM | – | – | – | – | – | – | – | > 32000 nM | 35 | GI50 ([1]; read-out: GI50): 42 nM; GI50 [4, 15]: 1500 nM
Cc1cnc(Nc2nc(N[C@@H](C)c3ncc(F)cn3)nc(N3CCOCC3)c2F)s1 | – | – | – | 219 ng/mL | 95 ng/mL | – | – | – | – | – | – | –
Cc1cnc(Nc2cncc(N[C@@H](C)c3ncc(F)cn3)n2)s1 | 52 µL/min/mg | 49 nM | – | – | – | – | – | – | – | – | – | solubility [12]: > 1000 µM; IC50 [13]: 4 nM
Cc1cnc(Nc2cc(N3CCOCC3)nc(N[C@@H](C)c3ccc(F)cn3)n2)s1 | > 120 µL/min/mg | – | 1.2 h | 126 ng/mL | 55 ng/mL | 2.8 L/kg | 38 mL/min/kg | – | 1200 nM | 12000 nM | – | –
Cc1cc(Nc2cncc(N[C@@H](C)c3ncc(F)cn3)n2)n[nH]1 | < 4 µL/min/mg | – | 1.4 h | – | – | 1.1 L/kg | 14 mL/min/kg | – | – | – | – | solubility [12]: > 1000 µM; IC50 [13]: < 3 nM
Cc1cnc(Nc2cc(N3CCN(C)CC3)nc(N[C@@H](C)c3ccc(F)cn3)n2)s1 | 220 µL/min/mg | < 3 nM | 1.3 h | – | – | 8.5 L/kg | 80 mL/min/kg | 5 nM | – | 13000 nM | – | RatioGI50 (BaF3; Mus musculus, BaF3): 129; GI50 [4]: 0.62

The next lines start with results.

microsomal CLint at 2 µM [2] | IC50 [3] | half-life [5] | concentration at 2 h [7] | concentration at 6 h [8] | Vd [9] | clearance [11] | Compound | GI50 [1] | GI50 ([4]; Mus musculus, BaF3, 48 h) | IC50 [6] | RatioGI50 (BaF3) | also measured
31 µL/min/mg | < 3 nM | – | – | – | – | – | C[C@H](Nc1nc(Nc2ncc(C#N)s2)cc(N2CCOCC2)n1)c1ccc(F)cn1 | 36 nM | 170 nM | – | – | –
84 µL/min/mg | 3 nM | 1.3 h | 715 ng/mL | 146 ng/mL | 2.3 L/kg | 32 mL/min/kg | Cc1cnc(Nc2cc(N3CCOCC3)nc(N[C@@H](C)c3ncc(F)cn3)n2)s1 | – | – | > 32000 nM | 237 | GI50 ([1]; read-out: GI50): 5 nM; inhibition [10]: > 80%; GI50 [4, 15]: 1100 nM
41 µL/min/mg | – | – | – | – | – | – | C[C@H](Nc1nc(Nc2ncc(C#N)s2)cc(N2CCOCC2)n1)c1ncc(F)cn1 | 53 nM | 520 nM | – | 10 | RatioGI50 [14]: 0.079
